Data as given in ChEMBL document CHEMBL1255436, “Peptide fragments of a beta-defensin derivative with potent bactericidal activity” (Antimicrob Agents Chemother, 2010).
≈ marks a conversion by molar mass, not a printed value. Calls of active or inactive are those of the source. No cut-off for these calls is given here.

Experiments:
Pseudomonas aeruginosa [1] = test: Antimicrobial activity against Pseudomonas aeruginosa PAO1 after 3 hrs by bactericidal assay; assay type: functional; details: PAO1, 3 h
Procedure, shortened: (§1)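 Mid-log cultures grown in Iso-Sensitest broth, diluted to 1 × 10⁶–5 × 10⁶ CFU/ml in 10 mM potassium phosphate with 1% (vol/vol) Iso-Sensitest broth, pH 7.4. Peptides (monomer made by 10 mM DTT reduction overnight at room temperature, or dimer; oxidation state checked by MS) are incubated with 100 μl cells at 37°C for 3 h. Tenfold dilutions are plated and CFU counted next day. MBC is >99.99% killing, in duplicate on three occasions, taken as the mean. Mann-Whitney U test.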

Acinetobacter baumannii = test: Antimicrobial activity against Acinetobacter baumannii ATCC 19606 after 3 hrs by bactericidal assay; assay type: functional; details: ATCC 19606 = CIP 70.34 = JCM 6841, 3 h; procedure, shortened: as §1
Burkholderia cenocepacia = test: Antimicrobial activity against Burkholderia cenocepacia J2315 after 3 hrs by bactericidal assay; assay type: functional; details: J2315, 3 h
Escherichia coli = test: Antimicrobial activity against Escherichia coli ATCC 25922 after 3 hrs by bactericidal assay; assay type: functional; details: ATCC 25922, 3 h; procedure, shortened: as §1
Enterococcus faecalis = test: Antimicrobial activity against Enterococcus faecalis ATCC 700802 after 3 hrs by bactericidal assay; assay type: functional; details: ATCC 700802, 3 h; procedure, shortened: as §1
Staphylococcus aureus [2] = test: Antimicrobial activity against Staphylococcus aureus ATCC 25923 after 3 hrs by bactericidal assay; assay type: functional; details: ATCC 25923, 3 h; procedure, shortened: as §1
Staphylococcus aureus [3] = test: Antibacterial activity against methicillin-resistant Staphylococcus aureus J2918 after 3 hrs by bactericidal assay; assay type: functional; details: J2918, 3 h; procedure, shortened: as §1
Pseudomonas aeruginosa [4] = test: Antimicrobial activity against Pseudomonas aeruginosa PAO1 after 3 hrs by bactericidal assay in presence of 200 mM NaCl; assay type: functional, organism-based
Procedure, shortened: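 Mid-log P. aeruginosa was grown in Iso-Sensitest broth and diluted in 10 mM potassium phosphate with 1% broth, pH 7.4, with sodium chloride added. Peptide dilutions were incubated with 1 × 10⁵ to 5 × 10⁵ CFU per 100 μl at 37°C for 3 h, then CFU were plated. MBC is >99.99% kill, the mean of duplicates from three independent runs.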

Pseudomonas aeruginosa [5] = test: Antimicrobial activity against Pseudomonas aeruginosa PAO1 after 3 hrs by bactericidal assay in presence of 10 mM NaCl; assay type: functional; details: PAO1, 3 h
Procedure, shortened: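 P. aeruginosa PAO1 at mid-log in Iso-Sensitest broth, diluted to 1 × 10⁶–5 × 10⁶ CFU/ml in 10 mM potassium phosphate/1% Iso-Sensitest broth, pH 7.4, with 10 mM NaCl added. Dimeric peptides are incubated with 100 μl cells at 37°C for 3 h, then plated as tenfold dilutions with CFU counted next day. MBC is >99.99% killing, from duplicates on three occasions. Mann-Whitney U test.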

Pseudomonas aeruginosa [6] = test: Antimicrobial activity against Pseudomonas aeruginosa PAO1 assessed as bacterial killing at 16.5 uM after 3 hrs by bactericidal assay; assay type: functional, organism-based
Staphylococcus aureus [7] = test: Stability of the compound in Staphylococcus aureus ATCC 25923 after 4 hrs by LC-MS analysis; assay type: ADME, organism-based
Procedure, shortened: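 Peptide is incubated with S. aureus ATCC 25923 for 4 h. Peptide integrity is then assessed by LC-MS as peak area relative to the sample before incubation.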

Pseudomonas aeruginosa [8] = test: Antimicrobial activity against Pseudomonas aeruginosa PAO1 at 20 uM; assay type: functional, organism-based
Staphylococcus aureus [9] = test: Antimicrobial activity against Staphylococcus aureus ATCC 25923 at 20 uM; assay type: functional, organism-based

| Compound | MBC (Pseudomonas aeruginosa [1]) | MBC (Acinetobacter baumannii) | MBC (Burkholderia cenocepacia) | MBC (Escherichia coli) | MBC (Enterococcus faecalis) | MBC (Staphylococcus aureus [2]) | MBC (Staphylococcus aureus [3]) | Activity (Pseudomonas aeruginosa [4]) | MBC (Pseudomonas aeruginosa [5]) | Activity (Pseudomonas aeruginosa [6]) | Stability (Staphylococcus aureus [7]) | Activity (Pseudomonas aeruginosa [8]) | Activity (Staphylococcus aureus [9]) |
| --- | --- | --- | --- | --- | --- | --- | --- | --- | --- | --- | --- | --- | --- |
| CC[C@H](C)[C@H](NC(=O)[C@H](CCCNC(=N)N)NC(=O)[C@H](C)NC(=O)[C@H](Cc1ccccc1)NC(=O)[C@H](Cc1ccccc1)NC(=O)[C@H](CCCCN)NC(=O)[C@H](CCCNC(=N)N)NC(=O)[C@H](CC(C)C)NC(=O)[C@@H](NC(=O)[C@H](CCCCN)NC(=O)[C@@H]1CCCN1C(=O)[C@H](CC(C)C)NC(=O)[C@@H](N)Cc1ccccc1)[C@H](C)O)C(=O)N[C@@H](CCCNC(=N)N)C(=O)NCC(=O)NCC(=O)N[C@@H](CCCNC(=N)N)C(=O)N[C@@H](C)C(=O)N[C@@H](C)C(=O)N[C@H](C(=O)N[C@@H](CC(C)C)C(=O)N[C@@H](CC(N)=O)C(=O)N[C@@H](C)C(=O)O)C(C)C | > 48 µg/mL | > 22 µg/mL | > 20 µg/mL | > 20 µg/mL | > 20 µg/mL | > 205 µg/mL | > 40 µg/mL |  |  |  |  |  |  |
| CC[C@H](C)[C@@H]1NC(=O)[C@H](CCC(N)=O)NC(=O)[C@H](CCC(=O)O)NC(=O)[C@H](CCC(=O)O)NC(=O)[C@H](CCCCN)NC(=O)CNC(=O)[C@H](CC(C)C)NC(=O)[C@@H]2CSSC[C@@H](C(=O)N[C@@H](CCCNC(=N)N)C(=O)N[C@@H](CCCCN)C(=O)N[C@@H](CCCCN)C(=O)N[C@@H](CCCCN)C(=O)O)NC(=O)[C@@H]3CSSC[C@H](NC(=O)[C@H](Cc4ccccc4)NC(=O)[C@H](Cc4ccccc4)NC(=O)[C@H](CCCCN)NC(=O)[C@H](CCCNC(=N)N)NC(=O)[C@H](CC(C)C)NC(=O)[C@@H](NC(=O)[C@H](CCCCN)NC(=O)[C@@H]4CCCN4C(=O)[C@H](CC(C)C)NC(=O)[C@@H](N)Cc4ccccc4)[C@H](C)O)C(=O)N[C@@H](CCCNC(=N)N)C(=O)N[C@@H]([C@@H](C)CC)C(=O)N[C@@H](CCCNC(=N)N)C(=O)NCC(=O)NCC(=O)N[C@@H](CCCNC(=N)N)C(=O)N[C@@H](CSSC[C@H](NC(=O)[C@H](CCCNC(=N)N)NC(=O)CNC1=O)C(=O)N[C@@H](CO)C(=O)N[C@@H](CC(N)=O)C(=O)N[C@@H](CO)C(=O)NCC(=O)N[C@@H](CCCNC(=N)N)C(=O)N[C@@H](CCCCN)C(=O)N3)C(=O)N[C@@H](C)C(=O)N[C@@H](C(C)C)C(=O)N[C@@H](CC(C)C)C(=O)N[C@@H](CC(N)=O)C(=O)N2 | 0.3 µg/mL (≈ 0.0579 µM) | 0.3 µg/mL (≈ 0.0579 µM) | 0.6 µg/mL (≈ 0.116 µM) | > 205 µg/mL | 1.2 µg/mL (≈ 0.231 µM) | 1 µg/mL (≈ 0.193 µM) | > 48 µg/mL |  |  |  |  |  |  |
| CC(C)C[C@H](NC(=O)[C@@H](NC(=O)[C@H](CCCCN)NC(=O)[C@@H]1CCCN1C(=O)[C@H](CC(C)C)NC(=O)[C@@H](N)Cc1ccccc1)[C@H](C)O)C(=O)N[C@@H](CCCNC(=N)N)C(=O)N[C@@H](CCCCN)C(=O)N[C@@H](Cc1ccccc1)C(=O)N[C@@H](Cc1ccccc1)C(=O)O | 1.3 µg/mL (≈ 1 µM) | 0.75 µg/mL (≈ 0.578 µM) | > 48 µg/mL | 3 µg/mL (≈ 2.31 µM) | 1.2 µg/mL (≈ 0.925 µM) | 1.2 µg/mL (≈ 0.925 µM) | 2.4 µg/mL (≈ 1.85 µM) | Active |  |  |  |  |  |
| CC[C@H](C)[C@H](NC(=O)[C@H](CCC(N)=O)NC(=O)[C@H](CCC(=O)O)NC(=O)[C@H](CCC(=O)O)NC(=O)[C@H](CCCCN)NC(=O)CNC(=O)[C@H](CC(C)C)NC(=O)[C@H](C)NC(=O)[C@H](CC(N)=O)NC(=O)[C@H](CC(C)C)NC(=O)[C@@H](NC(=O)[C@H](C)NC(=O)[C@H](C)NC(=O)[C@H](CCCNC(=N)N)NC(=O)CNC(=O)CNC(=O)[C@H](CCCNC(=N)N)NC(=O)[C@H](NC(=O)[C@H](CCCNC(=N)N)NC(=O)[C@H](C)NC(=O)[C@H](Cc1ccccc1)NC(=O)[C@H](Cc1ccccc1)NC(=O)[C@H](CCCCN)NC(=O)[C@H](CCCNC(=N)N)NC(=O)[C@@H](N)CC(C)C)[C@@H](C)CC)C(C)C)C(=O)NCC(=O)N[C@@H](CCCNC(=N)N)C(=O)N[C@@H](C)C(=O)N[C@@H](CO)C(=O)N[C@@H](CC(N)=O)C(=O)N[C@@H](CO)C(=O)NCC(=O)N[C@@H](CCCNC(=N)N)C(=O)N[C@@H](CCCCN)C(=O)N[C@@H](CS)C(=O)N[C@@H](C)C(=O)N[C@@H](CCCNC(=N)N)C(=O)N[C@@H](CCCCN)C(=O)N[C@@H](CCCCN)C(=O)N[C@@H](CCCCN)C(=O)O | 0.7 µg/mL (≈ 0.158 µM) |  |  | 2.5 µg/mL (≈ 0.563 µM) | 1.25 µg/mL (≈ 0.281 µM) | 1.4 µg/mL (≈ 0.315 µM) | 2.5 µg/mL (≈ 0.563 µM) | Active |  |  |  |  |  |
| H-AAVLNA-OH | > 83.5 µg/mL |  |  |  |  | > 83.5 µg/mL |  |  |  |  |  |  |  |
| H-AAVLNALGKEEQIGRASNSGRKCARKKK-OH | > 16.5 µg/mL | > 10 µg/mL |  | > 10 µg/mL | > 5 µg/mL | > 16.5 µg/mL | > 10 µg/mL |  |  |  |  |  |  |
| H-FFARIRGGRAAVLNALGKEEQIGRASNSGRKCARKKK-OH | 1.1 µg/mL | 2.9 µg/mL |  | 10 µg/mL | 1.9 µg/mL | 1.5 µg/mL | 2.2 µg/mL |  | 10 µM |  |  |  |  |
| H-GGRAAVLNALGKEEQIGRASNSGRKCARKKK-OH | > 15.2 µg/mL | > 10 µg/mL |  | > 10 µg/mL | > 5 µg/mL | > 15.2 µg/mL | > 10 µg/mL |  |  | inactive | Stable |  |  |
| H-IRGGRAAVLNALGKEEQIGRAS-OH | 1.2 µg/mL | 2.4 µg/mL | > 205 µg/mL | 38.6 µg/mL | 4.8 µg/mL | > 48 µg/mL | > 22 µg/mL |  |  |  |  |  |  |
| H-LGKEEQIGRASNSGRKCARKKK-OH | > 33 µg/mL | > 48 µg/mL | > 22 µg/mL |  | 0.6 µg/mL | 1.2 µg/mL | > 205 µg/mL |  |  |  |  |  |  |
| H-LRKFFARIRGGR-OH |  | 19 µg/mL | 16.5 µg/mL |  | > 22 µg/mL | 12.1 µg/mL | 7.1 µg/mL | Active |  |  |  |  |  |
| H-RGGRAAVLNA-OH | 1.2 µg/mL | > 205 µg/mL | 38.6 µg/mL | 9.6 µg/mL | > 48 µg/mL | > 22 µg/mL | 1.2 µg/mL |  |  |  |  |  |  |
| H-RIRGGRAAVLNA-OH |  |  |  |  |  |  |  |  |  |  |  | inactive | inactive |
| H-RIRGGRAAVLNALGKEEQIGRASNSGRKCARKKK-OH | 1.7 µg/mL | 2.5 µg/mL |  | > 10 µg/mL | > 5 µg/mL | 5.9 µg/mL | > 10 µg/mL |  |  |  |  |  |  |
